Calls of active or inactive are those of the source. The rule behind the calls is not given here.
Columns and labels:
[1] = Myocardial activity in Wistar-Kyoto rat right atrium exposed to electrical stimulation driven at 2 Hz assessed as muscle contraction at 3 uM relative to untreated control; type: functional, Muscle tissue
[2] = Myocardial activity in Wistar-Kyoto rat left atrium exposed to electrical stimulation driven at 2 Hz assessed as muscle contraction at 30 uM relative to untreated control; type: functional, Muscle tissue
Summary of the method: (§1)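 Left atrial and right ventricular strips from male Wistar-Kyoto rats, electrically driven, in Tyrode's solution gassed with CO2−O2 (1:19) at 36 ± 0.2 °C. Optimal preload 0.5−1.0 g for maximal developed tension. Contraction recorded by force displacement transducer and expressed as % of the pre-treatment control. Means from four to five experiments.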

Heart [3] = assay: Myocardial activity in Wistar-Kyoto rat heart assessed as heart rate level at 30 uM relative to untreated control; type: functional
Summary of the method: (§2)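 Right atria from male Wistar-Kyoto rat hearts in an organ bath of Tyrode's solution gassed with CO2−O2 (1:19) at 36 ± 0.2 °C. Spontaneous beating rate recorded and expressed as % of the pre-treatment control. Means from four to five experiments.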

[4] = Myocardial activity in Wistar-Kyoto rat left atrium exposed to electrical stimulation driven at 2 Hz assessed as muscle contraction at 3 uM relative to untreated control; type: functional, Muscle tissue; summary of the method: as §1
Heart [5] = assay: Myocardial activity in Wistar-Kyoto rat heart assessed as heart rate level at 10 uM relative to untreated control; type: functional; summary of the method: as §2
[6] = Myocardial activity in Wistar-Kyoto rat right ventricle exposed to electrical stimulation driven at 2 Hz assessed as muscle contraction at 3 uM relative to untreated control; type: functional, Muscle tissue; summary of the method: as §1
[7] = Myocardial activity in Wistar-Kyoto rat left atrium exposed to electrical stimulation driven at 2 Hz assessed as muscle contraction at 10 uM relative to untreated control; type: functional, Muscle tissue; summary of the method: as §1
[8] = Myocardial activity in Wistar-Kyoto rat right atrium exposed to electrical stimulation driven at 2 Hz assessed as muscle contraction at 10 uM relative to untreated control; type: functional, Muscle tissue
[9] = Myocardial activity in Wistar-Kyoto rat right atrium exposed to electrical stimulation driven at 2 Hz assessed as muscle contraction at 30 uM relative to untreated control; type: functional, Muscle tissue
[10] = Myocardial activity in Wistar-Kyoto rat right ventricle exposed to electrical stimulation driven at 2 Hz assessed as muscle contraction at 10 uM relative to untreated control; type: functional, Muscle tissue; summary of the method: as §1
Heart [11] = assay: Myocardial activity in Wistar-Kyoto rat heart assessed as heart rate level at 3 uM relative to untreated control; type: functional; summary of the method: as §2
[12] = Myocardial activity in Wistar-Kyoto rat right ventricle exposed to electrical stimulation driven at 2 Hz assessed as muscle contraction at 30 uM relative to untreated control; type: functional, Muscle tissue; summary of the method: as §1
Rattus norvegicus [13] = organism: Rattus norvegicus; assay: Positive inotropic effect in Wistar-Kyoto rat left atrium exposed to electrical stimulation driven at 2 Hz assessed as muscle contraction at 3 to 30 uM in presence of 1 uM prazosin relative to untreated control; type: functional, tissue-based; details: Cardiac atrium
Rattus norvegicus [14] = organism: Rattus norvegicus; assay: Positive inotropic effect in Wistar-Kyoto rat left atrium exposed to electrical stimulation driven at 2 Hz assessed as muscle contraction at 3 to 30 uM in presence of 1 uM verapamil relative to untreated control; type: functional, tissue-based; details: Cardiac atrium
Rattus norvegicus [15] = organism: Rattus norvegicus; assay: Positive inotropic effect in Wistar-Kyoto rat left atrium exposed to electrical stimulation driven at 2 Hz assessed as muscle contraction at 3 to 30 uM in presence of 3 uM atenolol relative to untreated control; type: functional, tissue-based; details: Cardiac atrium

SMILES: CCN1CCc2cc(OC)c(O)c3c2[C@@H]1Cc1cc(OC)c(OC)cc1-3
- Activity [1]: 93%
- Activity [2]: 131%
- Activity (Heart [3]): 84%
- Activity [4]: 105%
- Activity (Heart [5]): 97%
- Activity [6]: 100%
- Activity [7]: 122%
- Activity [8]: 127%
- Activity [9]: 162%
- Activity [10]: 108%
- Activity (Heart [11]): 97%
- Activity [12]: 111%

SMILES: COc1cc2c(cc1OC)-c1c(O)c(OC)cc3c1[C@H](C2)NCC3
- Activity [1]: 99%
- Activity [2]: 89%
- Activity (Heart [3]): 61%
- Activity [4]: 94%
- Activity (Heart [5]): 78%
- Activity [6]: 102%
- Activity [7]: 93%
- Activity [8]: 99%
- Activity [9]: 117%
- Activity [10]: 96%
- Activity (Heart [11]): 91%
- Activity [12]: 90%

SMILES: COc1cc2c(cc1OC)-c1c(O)c(OC)cc3c1[C@@H](C2)NCC3
- Activity [1]: 101%
- Activity [2]: 105%
- Activity (Heart [3]): 79%
- Activity [4]: 103%
- Activity (Heart [5]): 96%
- Activity [6]: 108%
- Activity [7]: 104%
- Activity [8]: 103%
- Activity [9]: 105%
- Activity [10]: 111%
- Activity (Heart [11]): 100%
- Activity [12]: 120%

SMILES: CCCN1CCc2cc(OC)c(O)c3c2[C@@H]1Cc1cc(OC)c(OC)cc1-3
- Activity [1]: 103%
- Activity [2]: 74%
- Activity (Heart [3]): 61%
- Activity [4]: 99%
- Activity (Heart [5]): 80%
- Activity [6]: 95%
- Activity [7]: 90%
- Activity [8]: 103%
- Activity [9]: 103%
- Activity [10]: 85%
- Activity (Heart [11]): 91%
- Activity [12]: 75%

SMILES: CCCN1CCc2cc(OC)c(O)c3c2[C@H]1Cc1cc(OC)c(OC)cc1-3
- Activity [1]: 121%
- Activity [2]: 99%
- Activity (Heart [3]): 68%
- Activity [4]: 101%
- Activity (Heart [5]): 79%
- Activity [6]: 100%
- Activity [7]: 105%
- Activity [8]: 131%
- Activity [9]: 141%
- Activity [10]: 100%
- Activity (Heart [11]): 88%
- Activity [12]: 96%

SMILES: COc1cc2c(cc1OC)-c1c(O)c(OC)cc3c1[C@H](C2)N(C)CC3
- Activity [1]: 104%
- Activity [2]: 243%
- Activity (Heart [3]): 82%
- Activity (Rattus norvegicus [13]): Active
- Activity [4]: 110%
- Activity (Heart [5]): 86%
- Activity [6]: 125%
- Activity [7]: 180%
- Activity (Rattus norvegicus [14]): Active
- Activity (Rattus norvegicus [15]): Active
- Activity [8]: 140%
- Activity [9]: 180%
- Activity [10]: 154%
- Activity (Heart [11]): 92%
- Activity [12]: 163%

SMILES: COc1cc2c(cc1OC)-c1c(O)c(OC)cc3c1[C@@H](C2)N(C)CC3
- Activity [1]: 106%
- Activity [2]: 100%
- Activity (Heart [3]): 69%
- Activity [4]: 106%
- Activity (Heart [5]): 85%
- Activity [6]: 93%
- Activity [7]: 103%
- Activity [8]: 121%
- Activity [9]: 129%
- Activity [10]: 80%
- Activity (Heart [11]): 92%
- Activity [12]: 72%

Source: ChEMBL document CHEMBL2331165, “Semisynthesis and myocardial activity of thaliporphine N-homologues” (2013)
